KCNQ1 block = blocks the human KCNQ1 potassium channel; B-score at 10 µM; P51787; CHO-K1 KCNQ1, FluxOR thallium flux fluorescence; hits give high values; 1.3% of 310,000 active;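 active = compounds whose thallium flux B-score, printed positive for inhibition, exceeds three library SD while starting fluorescence stays within three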;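 note: channel opened by potassium depolarization with thallium stimulus after 20 min compound exposure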
hERG protect = compounds protecting human hERG from proarrhythmic drug block; 0.51% of 310,000 active; Q12809; CHO-hERG, FluxOR thallium flux, dofetilide IC70 present; activation (rescue from dofetilide block), less the hit threshold, % at 10 µM;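 active = activation above the mean of controls blocked by dofetilide plus 5 SD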;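 note: thallium influx through hERG after potassium depolarization seen as dye fluorescence rise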
Target sequence (Q12809 whole entry, looked up): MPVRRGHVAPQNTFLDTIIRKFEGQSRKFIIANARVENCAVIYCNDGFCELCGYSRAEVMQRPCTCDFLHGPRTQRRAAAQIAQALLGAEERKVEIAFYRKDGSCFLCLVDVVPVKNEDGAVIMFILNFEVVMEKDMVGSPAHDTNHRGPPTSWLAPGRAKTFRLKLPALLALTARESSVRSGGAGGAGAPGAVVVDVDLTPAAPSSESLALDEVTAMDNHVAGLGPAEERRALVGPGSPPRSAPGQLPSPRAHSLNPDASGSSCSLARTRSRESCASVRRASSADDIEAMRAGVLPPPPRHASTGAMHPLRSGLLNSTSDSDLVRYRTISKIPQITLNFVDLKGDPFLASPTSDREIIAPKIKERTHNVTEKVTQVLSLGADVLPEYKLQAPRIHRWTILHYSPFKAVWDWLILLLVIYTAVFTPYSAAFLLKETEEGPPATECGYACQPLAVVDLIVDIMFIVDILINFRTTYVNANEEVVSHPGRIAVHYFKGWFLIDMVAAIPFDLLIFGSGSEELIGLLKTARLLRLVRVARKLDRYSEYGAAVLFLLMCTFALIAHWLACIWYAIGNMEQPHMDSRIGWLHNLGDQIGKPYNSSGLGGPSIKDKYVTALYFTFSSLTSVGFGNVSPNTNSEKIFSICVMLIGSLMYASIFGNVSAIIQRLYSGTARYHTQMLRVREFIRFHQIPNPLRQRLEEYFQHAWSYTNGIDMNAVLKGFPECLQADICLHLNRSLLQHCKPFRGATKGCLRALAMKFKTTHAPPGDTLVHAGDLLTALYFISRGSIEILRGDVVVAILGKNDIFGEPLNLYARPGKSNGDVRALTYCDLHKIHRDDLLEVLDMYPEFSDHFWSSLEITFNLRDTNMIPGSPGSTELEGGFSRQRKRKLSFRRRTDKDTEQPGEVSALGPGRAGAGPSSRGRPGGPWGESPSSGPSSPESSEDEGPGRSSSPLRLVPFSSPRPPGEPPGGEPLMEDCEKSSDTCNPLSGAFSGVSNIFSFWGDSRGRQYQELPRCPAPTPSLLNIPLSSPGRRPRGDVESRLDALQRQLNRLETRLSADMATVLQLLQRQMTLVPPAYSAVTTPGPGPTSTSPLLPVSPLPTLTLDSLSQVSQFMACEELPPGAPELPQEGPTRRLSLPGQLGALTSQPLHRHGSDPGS
Mot1-301 SUMO = SUMOylation pathway inhibition by Mot1-301 growth rescue. S. cerevisiae Mot1-301 growth rescue, ATP luminescence, 38.5C; percent above DMSO median, 100 means doubled. growth rescue, % at 18.8 µM. 1% of 320,000 active;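 active = every valid replicate shows activation above 250% relative to neutral control wells; inactive = the rest, any valid replicate at or below 250%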
AI-2 QS mod = Vibrio harveyi AI-2 quorum sensing modulation; Vibrio harveyi JMH597 AI-2 luminescence/OD600 ratio, 9 h; hits give low values; strain lacks LuxN and CqsS sensors; 0 = neutral-control median; activity change, % at 7.5 µM; 0.4% of 300,000 active; in the data active = activity change below about -75%, passing the limit was not always enough; inconclusive = no clear call, values can overlap the other calls;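 note: luminescence divided by OD600 gain over 9 h not by final OD600 alone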
KCNQ1 pot = potentiates or activates the human KCNQ1 potassium channel. CHO-K1 KCNQ1, thallium flux FluxOR fluorescence; hits give high values. B-score at 10 µM. 0.35% of 310,000 active. AID 2648;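 active = fluorescence ratio B-score, a plate-corrected score, at least three library SD, with initial intensity B-score within 5 SD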
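Medium – assay buffer, equal DMSO in all wells · Material – CHO-K1 cell line with stable KCNQ1 potassium channel expression · Signal – kinetic FluxOR thallium fluorescence, 10-s 1-Hz baseline, 110-s post-stimulus read · Compound – single concentration per compound, DMSO matched to controls · Schedule – 37 °C overnight plating, 90-min dark dye load, 20-min compound pretreatment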
Cl transport mod = modulators of human KCC2 chloride dependent transport. Q9H2X9. KCC2 cells, thallium flux FluoZin-2 fluorescence. B-score of Tl+ flux slope (higher = more flux/activation; lower = inhibition) at 10 µM. 2.2% of 190,000 active. AID 1456;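 active = thallium flux slope and its plate-corrected score both differing from the plate sample mean at a set confidence after two filtering rounds, in either direction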;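 note: slope of fluorescence scaled to starting intensity during 10 to 20 s after thallium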
Each line names hits and unclear results; the compound was inactive in the other large screens. Most compounds without a hit are left out; they make up all but 4.2% or so of the library.

COc1ccc(/C=C(\C#N)C(=O)C(C)(C)n2cncn2)cc1	none
CCC(Sc1nc2ccncc2[nH]1)C(=O)Nc1cc(Cl)ccc1C (stereo not drawn)	none (no result: Cl transport mod)
Cc1cccc(C)c1NC1=NC(=S)N(c2ccccc2)C12CCOC(C)(C)C2 (stereo not drawn)	none
CC(C)(C)NS(=O)(=O)c1cc(C(=O)Nc2sccc2C#N)ccc1Cl	none
Cc1nc(NC(=O)CSc2nnnn2Cc2ccccc2)sc1C	hERG protect 5.0
COc1cccc(-c2nn3c(-c4cc(C)[nH]n4)nnc3s2)c1	hERG protect 5.9
CNC(=O)c1ccc(NC(=O)CN2c3cccc4cccc(c34)S2(=O)=O)cc1	hERG protect 14 (no result: AI-2 QS mod, Cl transport mod)
Cc1ccc(NC(=O)Nc2cccc([N+](=O)[O-])c2)cc1F	none
CC(=O)Nc1ccc(OCC(O)Cn2nc(C)nc2C)cc1 (stereo not drawn)	hERG protect 5.5
O=c1c2ccccc2nc(-c2cccc(Cl)c2)n1O	hERG protect 22.8, KCNQ1 pot 13, Cl transport mod 18.3
COc1ccc(CCC(=O)Nc2ccc(OC)c(S(=O)(=O)N3CCCCC3)c2)cc1	none (no result: KCNQ1 block, hERG protect, AI-2 QS mod, KCNQ1 pot, Cl transport mod)
COc1ccc(C)cc1NC(=O)C(OC(=O)c1cc(C)oc1C)c1ccccc1 (stereo not drawn)	none
CC(C)(C)c1ccc(-c2n[nH]c(=S)n2Cc2ccccc2)cc1	none (no result: Cl transport mod)
CCCNC(=O)c1cc(S(=O)(=O)N2CCCCC2)ccc1N1CCOCC1	none (no result: Cl transport mod)
CCc1ccccc1NC(=O)N1C2CCCC1CC(NC(C)=O)C2 (stereo not drawn)	hERG protect 6.0
Cc1ccc(CNC(=O)CS(=O)Cc2nc(-c3ccccc3C)oc2C)cc1 (stereo not drawn)	none
Cc1cc(C)cc(-n2ncc3c2CCCC3NC(=O)c2csnn2)c1 (stereo not drawn)	hERG protect 36 (no result: Cl transport mod)
O=S(=O)(c1cccc2cccnc12)N1CCN(Cc2ccc3c(c2)OCO3)CC1	none (no result: Mot1-301 SUMO, Cl transport mod)
Clc1ccc(N=c2ssnc2Cl)cc1	Mot1-301 SUMO 340
CC(C)(/C=N/NC(=O)CSCc1ccccc1Cl)CCC#N	none
O=C(CSc1ccncc1)Nc1ccc2ccccc2c1	none
O=C1CCCN1c1ccc(S(=O)(=O)NCCOc2ccccc2)cc1	none
CCOc1cc(/C=C(\CC(=O)O)c2nc3ccccc3s2)ccc1OC	none
O=C(NNc1ccc(-c2csnn2)cc1)c1cc(Cl)cc(Cl)c1	Mot1-301 SUMO 283
CCCN1C2CCCC1CC(NC(=O)c1ccccc1OC)C2 (stereo not drawn)	KCNQ1 block 8 (no result: Cl transport mod)
COc1cc(/C=N/NC(=O)c2nnn(-c3nonc3N)c2-c2cccs2)ccc1O	none (no result: Cl transport mod)
C=CCNC(=O)C1CC1(c1ccc(C)cc1)c1ccc(C)cc1 (stereo not drawn)	none (no result: Cl transport mod)
O=C(NC(=S)Nc1ccc(N2CCCCC2)c(Cl)c1)c1cccs1	hERG protect 13, KCNQ1 pot 65, Cl transport mod 32
Cc1ccc2c(c1)sc1nc(=O)ccn12	hERG protect 6.7 (no result: AI-2 QS mod, Cl transport mod)
CCOC(=O)c1ccc(NC(=O)CCC(=O)OC)cc1	none
O=C1CCCN1c1ccc(S(=O)(=O)Nc2ccc3c(c2)OCCO3)cc1	none
CN(Cc1ccccc1)C1=CC(=[N+]2CCCCC2)CC(C)(C)C1	KCNQ1 block 6
O=C(CC(c1ccccc1)c1ccccc1)Nc1ncn[nH]1	KCNQ1 pot 24
COc1ccc(C(c2c[nH]c3ccccc23)c2c[nH]c3ccccc23)cc1O	KCNQ1 block 7 (no result: Cl transport mod)
CC1(C)C(=O)Nc2ccccc2N1C(=O)COc1ccc(C#N)cc1	none (no result: KCNQ1 block, hERG protect, AI-2 QS mod, KCNQ1 pot, Cl transport mod)
CCC(C)(c1ccc(C=O)s1)c1ccc(C=O)s1	hERG protect 6.0
OCC1OC(n2cnc3c(NCCc4ccccc4)ncnc32)C(O)C1O (stereo not drawn)	Mot1-301 SUMO 317 (no result: Cl transport mod)
Cc1cc(C)c2sc(N(CCCN(C)C)C(=O)c3ccc(S(=O)(=O)N4CCCc5ccccc54)cc3)nc2c1	KCNQ1 block 6 (no result: Cl transport mod)
CCOC(=O)c1c(-c2ccccc2)csc1NC(=O)CCN1C(=O)c2ccccc2C1=O	none
COCCCn1c(=O)c2sccc2n2c(CCCC(=O)NCc3ccc(OC)cc3)nnc12	none (no result: Cl transport mod)
COc1cccc(C(C(=O)NCc2ccccc2)N(C(=O)c2csnn2)C2CC2)c1 (stereo not drawn)	none (no result: Cl transport mod)
O=C(NC12CC3CC(CC(C3)C1)C2)c1cc2nc(-c3ccco3)cc(C(F)(F)F)n2n1	KCNQ1 block 6

Screening results deposited in PubChem by several laboratories.
